Test results reported in ChEMBL document CHEMBL1135670, “Discovery of 8-hydroxyadenines as a novel type of interferon inducer” (2002).

Legend:
Mus musculus [1] = organism: Mus musculus; test: Minimum effective concentration required for more than 1 IU/mL induction of IFN using mice spleen cells; type: functional; conditions: read-out: MEC
How it was run: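 Mouse spleen cells incubated with compound; IFN released into medium measured in IU/mL. Value is the minimum effective concentration, the lowest concentration giving more than 1 IU/mL IFN.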

Mus musculus [2] = test: Minimum effective dose required for more than 100 IU/mL induction of IFN using mice after peroral administration.; type: functional; conditions: po, read-out: MED
How it was run: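 Compound dosed orally to mice; IFN measured in plasma in IU/mL. Value is the minimum effective dose in mg/kg, the lowest dose giving more than 100 IU/mL IFN.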

Row | SMILES | minimal effective concentration (Mus musculus [1]) | minimal effective dose (Mus musculus [2])
1 | CCCCCOc1nc(N)c2nc(O)n(Cc3ccccc3)c2n1 | 0.01 µM | 0.3 mg/kg
2 | Nc1nc(N)c2nc(O)n(Cc3ccccc3)c2n1 | 10 µM | –
3 | Nc1nc(-c2ccccc2)nc2c1nc(O)n2Cc1ccccc1 | 10 µM | > 30 mg/kg
4 | Nc1ncnc2[nH]c(O)nc12 | > 10 µM | –
5 | Cc1nc(N)c2nc(O)n(Cc3ccccc3)c2n1 | 1 µM | 3 mg/kg
6 | CCNc1nc(N)c2nc(O)n(Cc3ccccc3)c2n1 | 1 µM | –
7 | CCCOc1nc(N)c2nc(O)n(Cc3ccccc3)c2n1 | 0.01 µM | 0.3 mg/kg
8 | CCOc1nc(N)c2nc(O)n(Cc3ccccc3)c2n1 | 0.1 µM | 0.3 mg/kg
9 | COc1cccc(Cn2c(O)nc3c(N)ncnc32)c1 | 10 µM | –
10 | COc1ccc(Cn2c(O)nc3c(N)ncnc32)cc1 | 10 µM | –
11 | COc1nc2c(N)ncnc2n1Cc1ccccc1 | > 10 µM | –
12 | Nc1ncnc2c1nc(O)n2Cc1ccc(F)cc1 | 10 µM | 30 mg/kg
13 | Nc1nc(SCc2ccccc2)nc2c1nc(O)n2Cc1ccccc1 | 0.1 µM | > 1 mg/kg
14 | CCCCOc1nc(N)c2[nH]c(=O)n(Cc3ccccc3)c2n1 | 0.001 µM | 0.1 mg/kg
15 | CCCCc1nc(N)c2nc(O)n(Cc3ccccc3)c2n1 | 0.03 µM | 0.3 mg/kg
16 | Nc1ncnc2c1nc(Br)n2Cc1ccccc1 | > 10 µM | –
17 | CCCc1nc(N)c2nc(O)n(Cc3ccccc3)c2n1 | 1 µM | 3 mg/kg
18 | CCCCNc1nc(N)c2nc(O)n(Cc3ccccc3)c2n1 | 0.1 µM | 0.1 mg/kg
19 | CCc1nc(N)c2nc(O)n(Cc3ccccc3)c2n1 | 1 µM | 3 mg/kg
20 | Cc1nc2c(N)ncnc2n1Cc1ccccc1 | > 10 µM | –
21 | Nc1ncnc2c1nc(O)n2-c1ccccc1 | > 10 µM | –
22 | CCCCSc1nc(N)c2nc(O)n(Cc3ccccc3)c2n1 | 0.01 µM | 0.3 mg/kg
23 | CCCCCSc1nc(N)c2nc(O)n(Cc3ccccc3)c2n1 | 10 µM | 1 mg/kg
24 | Nc1ncnc2c1nc(Cl)n2Cc1ccccc1 | > 10 µM | –

Row | SMILES | minimal effective concentration (Mus musculus [1]) | minimal effective dose (Mus musculus [2])
25 | CSc1nc(N)c2nc(O)n(Cc3ccccc3)c2n1 | 0.1 µM | 0.1 mg/kg
26 | Nc1nc(S)nc2c1nc(O)n2Cc1ccccc1 | 10 µM | –
27 | CCCSc1nc(N)c2nc(O)n(Cc3ccccc3)c2n1 | 0.01 µM | 0.1 mg/kg
28 | NNc1nc2c(N)ncnc2n1Cc1ccccc1 | > 10 µM | –
29 | CCSc1nc(N)c2nc(O)n(Cc3ccccc3)c2n1 | 0.1 µM | 0.1 mg/kg
30 | Nc1ncnc2c1nc(I)n2Cc1ccccc1 | > 10 µM | –
31 | Nc1ncnc2c1nc(O)n2Cc1cccc2ccccc12 | 10 µM | –
32 | COc1ccccc1Cn1c(O)nc2c(N)ncnc21 | 10 µM | –
33 | COc1nc(N)c2nc(O)n(Cc3ccccc3)c2n1 | 0.1 µM | > 1 mg/kg
34 | Nc1nc(O)nc2c1nc(O)n2Cc1ccccc1 | 0.1 µM | 1 mg/kg
35 | CCCCCNc1nc(N)c2nc(O)n(Cc3ccccc3)c2n1 | 0.1 µM | 0.3 mg/kg
36 | Cc1ccc(Cn2c(O)nc3c(N)ncnc32)cc1 | 10 µM | –
37 | CSc1nc2c(N)ncnc2n1Cc1ccccc1 | > 10 µM | –
38 | Nc1ncnc2c1nc(S)n2Cc1ccccc1 | 10 µM | > 30 mg/kg
39 | Nc1ncnc2c1nc(O)n2C1CCCC1 | > 10 µM | –
40 | CCCNc1nc(N)c2nc(O)n(Cc3ccccc3)c2n1 | 0.1 µM | 1 mg/kg
41 | Nc1ncnc2c1nc(O)n2Cc1ccc(Cl)cc1 | 10 µM | 30 mg/kg
42 | CCCCn1c(O)nc2c(N)ncnc21 | > 10 µM | –
43 | CNc1nc(N)c2nc(O)n(Cc3ccccc3)c2n1 | 1 µM | –
44 | Nc1ncnc2c1nc(O)n2Cc1ccccc1 | 10 µM | 30 mg/kg
45 | CCCC[S+]([O-])c1nc(N)c2nc(O)n(Cc3ccccc3)c2n1 (centres undefined) | 0.01 µM | 1 mg/kg
46 | Nc1ncnc2c1nc(O)n2CCc1ccccc1 | > 10 µM | –
47 | Nc1ncnc2c1ncn2Cc1ccccc1 [9-BENZYL-9H-ADENINE] | > 10 µM | –
48 | CC(C)Cn1cnc2c(N)nc3ccccc3c21 [IMIQUIMOD] | 1 µM | 3 mg/kg
